According to PMC8451076 (International Journal of Nanomedicine, 2021):
Structures can show the parent of a compound that is named as a salt. Where two headings read alike, the source gives them in different places. Each block holds one compound with its values, some of them ahead of it.

What was measured:
[1] = format: physicochemical
How it was run: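 Test material containing 10 mg BBR was enclosed in a blank capsule and run in a rotating-basket tester at 50 rpm and 37 ± 0.5°C. Medium was 900 mL HCl buffer (2.0 g NaCl, pH 1.2; sampled 5–90 min) or 0.2 M sodium phosphate (pH 6.8; sampled 2.5 min–6 h). Samples were 0.22-μm filtered and centrifuged, then BBR was quantified by LC-MS. n = 6.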

[2] = Metabolism stability of BBR in intestinal S9; format: in vitro ADME; conditions: mouse, intestinal S9, pH 7.4
How it was run: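 Mouse intestinal S9 (2 mg/mL) plus test material (BBR final 10 μg/mL) in 50 mM Tris-HCl pH 7.4 was preincubated 5 min at 37°C, then started with NADPH (1 mg/mL). After 0.5 or 1 h, reactions were stopped with equal-volume chilled methanol containing carbamazepine internal standard and centrifuged. Residual BBR and demethylberberine were measured by LC-MS/MS.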

[3] = Transportation of BBR across MDCK-MDR1 cell monolayer; format: in vitro ADME, canine; conditions: dog
How it was run: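 MDCK-MDR1 cells were grown in DMEM/10% FBS/15 mM HEPES and seeded on polycarbonate Transwells (2×10^5 cells/mL) until TEER exceeded 500 Ω·cm2. Cells were equilibrated 20 min in HBSS (pH 7.2). BBR (final 10 μg/mL) was added apical or basolateral, and both sides were sampled after 2 or 4 h for LC-MS/MS. Papp = ΔQ/(Δt·A·C0), with A 0.33 cm2.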

[4] = cited from earlier work; for oral bioavailability: purified constituents of TCMs
[5] = Solubility of BBR in supersaturated aqueous solutions; format: physicochemical; conditions: water, thermodynamic from solid
How it was run: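 Supersaturated aqueous preparations, each at 10 mg/mL BBR, were sonicated 1 h and centrifuged at 16,000 rpm for 10 min. BBR in the supernatant was quantified by LC-MS. n = 6.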

Caco-2 cells = assay: Uptake of BBR in Caco-2 cells with endocytosis inhibitors; format: cell-based, human; conditions: Nnps containing 10 μg/mL BBR, 4 h, indomethacin 100 μg/mL, chlorpromazine 10 μg/mL, cytochalasin D 5 μM

dissolution rate of BBR ([1]; artificial gastric juice (pH 1.2), 15 min): 7.5% | dissolution rate of BBR ([1]; artificial gastric juice (pH 1.2), end point): 35.3% | dissolution rate of BBR ([1]; artificial intestinal juice (pH 6.8), 15 min): 1.8% | dissolution rate of BBR ([1]; artificial intestinal juice (pH 6.8), end point 6 h): 60.9% | half-life at 10 μg/mL [2]: 2.48 h | Papp at 10 μg/mL [3]: < 10 nm/s | solubility at 1 h [5]: ~3.7 mg/mL
SMILES: COc1ccc2cc3[n+](cc2c1OC)CCc1cc2c(cc1-3)OCO2 [BBR, berberine hydrochloride]
bioavailability of oral BBR ([4]; oral): 0.36% | fraction of BBR excreted directly with feces after oral administration ([4]; oral): approximately 56% | intestinal elimination of the oral dose ([4]; oral): 43.5% | oral bioavailability [4]: less than 5%

SMILES: CN(C)CCCN1c2ccccc2Sc2ccc(Cl)cc21 [Chlorpromazine, chlorpromazine]
effect of endocytosis inhibitor on uptake of BBR carried by the Nnps (Caco-2 cells): promoted the uptake

SMILES: COc1ccc2c(c1)c(CC(=O)O)c(C)n2C(=O)c1ccc(Cl)cc1 [Indomethacin, indomethacin]
effect of endocytosis inhibitor on uptake of BBR carried by the Nnps (Caco-2 cells): significantly reduced

SMILES: CC(C)=CCC[C@](C)(O[C@@H]1O[C@H](CO[C@@H]2OC[C@H](O)[C@H](O)[C@H]2O)[C@@H](O)[C@H](O)[C@H]1O)[C@H]1CC[C@]2(C)[C@@H]1[C@H](O)C[C@@H]1[C@@]3(C)CC[C@H](O[C@@H]4O[C@H](CO)[C@@H](O)[C@H](O)[C@H]4O[C@@H]4O[C@H](CO)[C@@H](O)[C@H](O)[C@H]4O)C(C)(C)[C@@H]3CC[C@]12C [Rb2, ginsenoside Rb2]
oral bioavailability [4]: less than 5%

SMILES: CC(C)=CCC[C@](C)(O[C@@H]1O[C@H](CO[C@@H]2OC[C@@H](O)[C@H](O)[C@H]2O)[C@@H](O)[C@H](O)[C@H]1O)[C@H]1CC[C@]2(C)[C@@H]1[C@H](O)C[C@@H]1[C@@]3(C)CC[C@H](O[C@@H]4O[C@H](CO)[C@@H](O)[C@H](O)[C@H]4O[C@@H]4O[C@H](CO)[C@@H](O)[C@H](O)[C@H]4O)C(C)(C)[C@@H]3CC[C@]12C [Rb3, ginsenoside Rb3]
oral bioavailability [4]: less than 5%

SMILES: CC(C)(O)[C@@H]1CC[C@](C)([C@H]2[C@@H](O)C[C@@]3(C)[C@@H]4C[C@H](O[C@@H]5O[C@H](CO)[C@@H](O)[C@H](O)[C@H]5O)[C@H]5C(C)(C)[C@@H](O[C@@H]6OC[C@@H](O)[C@H](O)[C@H]6O)CC[C@@]56C[C@@]46CC[C@]23C)O1 [astragaloside IV]
oral bioavailability [4]: less than 5%

SMILES: O=C(O)[C@H]1O[C@@H](Oc2cc3oc(-c4ccccc4)cc(=O)c3c(O)c2O)[C@H](O)[C@@H](O)[C@@H]1O [baicalin]
oral bioavailability [4]: less than 5%

SMILES: COc1cc(/C=C/C(=O)CC(=O)/C=C/c2ccc(O)c(OC)c2)ccc1O [curcumin]
oral bioavailability [4]: less than 5%

SMILES: C=C1[C@@H](C)[C@H]2[C@H](Cc3ccccc3)NC(=O)[C@]23[C@H](OC(C)=O)/C=C/[C@@](C)(O)C(=O)[C@@H](C)C/C=C/[C@H]3[C@@H]1O [cytochalasin D]
effect of endocytosis inhibitor on uptake of BBR carried by the Nnps (Caco-2 cells): promoted the uptake

SMILES: CC(C)=CCC[C@](C)(O[C@@H]1O[C@H](CO[C@@H]2O[C@H](CO)[C@@H](O)[C@H](O)[C@H]2O)[C@@H](O)[C@H](O)[C@H]1O)[C@H]1CC[C@]2(C)[C@@H]1[C@H](O)C[C@@H]1[C@@]3(C)CC[C@H](O[C@@H]4O[C@H](CO)[C@@H](O)[C@H](O)[C@H]4O[C@@H]4O[C@H](CO)[C@@H](O)[C@H](O)[C@H]4O)C(C)(C)[C@@H]3CC[C@]12C [ginsenoside Rb1]
oral bioavailability [4]: less than 5%

SMILES: CC1(C)[C@@H](O[C@H]2O[C@H](C(=O)O)[C@@H](O)[C@H](O)[C@H]2O[C@@H]2O[C@H](C(=O)O)[C@@H](O)[C@H](O)[C@H]2O)CC[C@]2(C)[C@H]3C(=O)C=C4[C@@H]5C[C@@](C)(C(=O)O)CC[C@]5(C)CC[C@@]4(C)[C@]3(C)CC[C@@H]12 [glycyrrhizin]
oral bioavailability [4]: less than 5%

SMILES: Cc1coc2c1C(=O)C(=O)c1c-2ccc2c1CCCC2(C)C [tanshinone IIA]
oral bioavailability [4]: less than 5%
